Results on 40 compounds are retold here after PubChem BioAssay.

Unmarked numbers belong to inactive results.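 How the source made its calls, unless noted: active means growth inhibition above a set limit, 3 SD over mean compound inhibition, in both replicates (cut at about 43% in these data); inconclusive means above the limit in only one replicate; inactive means at or below the limit in both replicates.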

One experiment is described as follows: S. cerevisiae growth inhibition in permissive medium (OD615), pilot counter-assay for S. cerevisiae lifespan shortening project, permissive growth control (AID 705;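 active means growth inhibition above 25% in both replicates, a cutoff set 3 SD above the mean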). The following applies: OD615, 24 h, at 10 µM, hits give high values. Put shortly:
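assay system = Saccharomyces cerevisiae strain carrying genetically modified DeaD replicative-lifespan system | medium = SC raffinose/galactose permissive medium | dosing = 10 µM single dose, 0.25% DMSO | schedule = 24 h compound exposure at 30 °C after 4 h pre-growth | measured by = OD at 615 nm | read-out basis = growth inhibition from lowered OD615 after 24 h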
On to `COC(=O)c1cn(NC(=O)c2ccc3c(c2)OCO3)c(=O)c2ccccc12`, for which the growth inhibition is -4.02%.
The same measure, in the same setting: the value for `CCCCS(=O)CC(CS(=O)CCCC)OC(=O)c1ccccc1` (centres undefined) was 4.33%; that for `Cc1ccc(-n2c3c(cc(C(=O)N4CCN(C)CC4)c2=O)C(=O)CC(C)(C)C3)cc1` was -21.9%.
On the same count and under the same terms, the value for `CC(C)CCn1c(SCC(N)=O)nc2c1c(=O)n(C)c(=O)n2C` was -11.8%.
For the compound `CCOc1ccc(C(=O)NCc2ccncc2)cc1OCC`, the growth inhibition is 8.96%.
Same read-out and setting: the value for `COc1cc(OC)nc(NC(=O)C(C)C)n1` was -1.12%.
Turning to `COc1ccc(NC(=O)c2c(NC(=O)CNCc3ccco3)sc3c2CCC3)c(OC)c1`, the growth inhibition was -3.54%.
As to `CC(=O)Nc1ccc(S(=O)(=O)N2CCN(c3ccc(C)c(Cl)c3)CC2)cc1`, the growth inhibition is -14.6%.
Regarding `Cn1c(Cn2c(=O)sc3ccccc32)nnc1SCC(=O)NCCc1ccccc1`, the growth inhibition was -10%.
Turning to `CCOCCn1c(COc2ccccc2)nc2ccccc21`, the growth inhibition was -6.72%.
Take `COc1ccc(COC(=O)C2=C(C)NC(=O)NC2c2ccc(O)c(OC)c2)cc1` (centres undefined): the growth inhibition is -12%.
Regarding `CCCOc1ccc(C2c3c(oc4cc(C)c(C)cc4c3=O)C(=O)N2CCCN2CCOCC2)cc1` (centres undefined), the growth inhibition is 8%.
On to `CCCCOC(=O)Nc1ccc(S(=O)(=O)Nc2cc(C)nc(C)n2)cc1`, for which the growth inhibition was -16.6%.
Same read-out and setting: the figure for `O=S(=O)(NCCO)c1cccc2cccnc12` is -8.73%; for `CC(C)(C)C1(C)OC(C(N)=O)C(C(N)=O)O1` (centres undefined) it is -7.22%.
Turning to `COc1ccc(-c2cn3c(C)c(C(=O)N4CCN(c5ccccc5)CC4)sc3n2)cc1`, the growth inhibition was -0.58%.
Take `Cc1ccccc1OCC(O)Cn1c(NCCN(C)C)nc2c1c(=O)n(C)c(=O)n2C` (centres undefined): the growth inhibition was -13.3%.
For `CCNc1nc(NCC)nc(-n2nc(C)cc2C)n1`, the growth inhibition was 4.27%.
With `Cc1nc2scc(-c3cccs3)c2c(=O)o1`, the growth inhibition is -24%.
On to `CC1COC2C(O1)N(S(C)(=O)=O)CCN2S(C)(=O)=O` (centres undefined), for which the growth inhibition was -7.71%.
Regarding `O=C(NCCN1C(=O)C2C3C=CC(C3)C2C1=O)NCc1ccccc1` (centres undefined), the growth inhibition was -14.8%.
For `COC(=O)Cn1c(CCC(=O)O)ccc1-c1ccccc1`, the growth inhibition is -1.1%.
Same read-out and setting: the figure for `COC(=O)C1C2C=CC3(CN(c4ccc(Cl)c(F)c4)C(=O)C13)O2` (centres undefined) is -5.96%; for `Cc1cnn(-c2ccc3nnc(-c4ccc(Br)cc4)n3n2)c1` it is -5.48%.

A short description of the next experiment: S. cerevisiae growth inhibition in restrictive medium, OD615, pilot screen, restrictive growth control, yeast lifespan reduction project (AID 706). The following applies: OD615, 48 h, at 10 µM, hits give high values. Put shortly: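 Buffer or medium: CSMM-D glucose medium. Material: genetically modified Saccharomyces cerevisiae, DeaD replicative lifespan assay strain. Times: 48 h compound exposure at 30 °C. Measured by: optical density at 615 nm.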
For `COC(=O)c1ccsc1NC(=O)c1ccc(Cl)s1`, the growth inhibition was -27.1%.
In the case of `COC(=O)C1C(=O)c2c([nH]c(C(=O)OC3CCCCC3)c2C)CC1C` (centres undefined), the growth inhibition is 2.14%.
Regarding `Cc1cc(-c2nnco2)c(C)n1-c1ccc(F)cc1`, the growth inhibition is -5.7%.
Consider `O=C1CCCCC(=O)N(c2ccccc2)c2ccccc21`, for which the growth inhibition was -15%.
For `CCOC(=O)N1CCN(C(=O)Cn2ncc3c2-c2ccccc2OC3)CC1`, the growth inhibition is -8.46%.
For the compound `COCc1cc(C)nc2sc3c(=O)n(Cc4ccco4)nnc3c12`, the growth inhibition was -13.3%.
Still for that read-out and setting: the value for `O=C1c2ccccc2C(=O)N1CCCc1nc2ccccc2c(=O)n1Cc1ccco1` was -12.6%.
Still for that read-out and setting: the figure for `CS(=O)(=O)c1ccc2nc(NC(=O)C3CCCCC3)sc2c1` is -7.79%.
`CC(=O)Oc1cccc(N2C(=O)C3CC=C(Cl)CC3C2=O)c1` (centres undefined): the growth inhibition was -22.9%.
As for `Cc1cccc(-n2ncc3c(N4CCC(C)CC4)ncnc32)c1`, the growth inhibition is 10.6%.
With `CCOc1ccc(C2c3c(oc4ccccc4c3=O)C(=O)N2c2ccc(C)cn2)cc1OC` (centres undefined), the growth inhibition was 2.13%.
Same read-out and setting: the value for `COc1ccc(N2C(=O)C(CC(=O)O)S/C2=C\C(C)=O)cc1` (centres undefined) was -2.82%; that for `Cn1c(Cn2c(=O)sc3ccccc32)nnc1SCC(=O)NCc1ccccc1` was -7.48%.
Still for that read-out and setting: the value for `O=C(CCNS(=O)(=O)c1cccc2nonc12)NCc1cccs1` was -14.2%; that for `O=C(CN(Cc1ccc(F)cc1)S(=O)(=O)c1ccccc1)N1CCCCC1` was -3.51%.
As for `O=C1C2C(c3ccccc3)C=CC(c3ccccc3)C2C(=O)N1CCO` (centres undefined), the growth inhibition is -8.43%.
Consider `COC(=O)c1cn(NC(=O)c2ccc3c(c2)OCO3)c(=O)c2ccccc12`, for which the growth inhibition is -1.45%.
Turning to `CCCCS(=O)CC(CS(=O)CCCC)OC(=O)c1ccccc1` (centres undefined), the growth inhibition is 5.83%.
As for `Cc1ccc(-n2c3c(cc(C(=O)N4CCN(C)CC4)c2=O)C(=O)CC(C)(C)C3)cc1`, the growth inhibition was -9.49%.
Turning to `CC(C)CCn1c(SCC(N)=O)nc2c1c(=O)n(C)c(=O)n2C`, the growth inhibition is -14.9%.
Turning to `CCOc1ccc(C(=O)NCc2ccncc2)cc1OCC`, the growth inhibition is 7.73%.
For `COc1cc(OC)nc(NC(=O)C(C)C)n1`, the growth inhibition was 6.71%.
Consider `COc1ccc(NC(=O)c2c(NC(=O)CNCc3ccco3)sc3c2CCC3)c(OC)c1`, for which the growth inhibition is -19%.
As to `CC(=O)Nc1ccc(S(=O)(=O)N2CCN(c3ccc(C)c(Cl)c3)CC2)cc1`, the growth inhibition was 6.34%.
For `Cn1c(Cn2c(=O)sc3ccccc32)nnc1SCC(=O)NCCc1ccccc1`, the growth inhibition was -16.2%.
Still for that read-out and setting: the figure for `CCOCCn1c(COc2ccccc2)nc2ccccc21` is 1.93%; for `COc1ccc(COC(=O)C2=C(C)NC(=O)NC2c2ccc(O)c(OC)c2)cc1` (centres undefined) it is -17.8%.
On the same count and under the same terms, the figure for `CCCOc1ccc(C2c3c(oc4cc(C)c(C)cc4c3=O)C(=O)N2CCCN2CCOCC2)cc1` (centres undefined) is 1.72%; for `CCCCOC(=O)Nc1ccc(S(=O)(=O)Nc2cc(C)nc(C)n2)cc1` it is -11.7%; for `O=S(=O)(NCCO)c1cccc2cccnc12` it is -10.2%.
In the case of `CC(C)(C)C1(C)OC(C(N)=O)C(C(N)=O)O1` (centres undefined), the growth inhibition is -1.06%.
Take `COc1ccc(-c2cn3c(C)c(C(=O)N4CCN(c5ccccc5)CC4)sc3n2)cc1`: the growth inhibition is -13.6%.
On the same count and under the same terms, the figure for `Cc1ccccc1OCC(O)Cn1c(NCCN(C)C)nc2c1c(=O)n(C)c(=O)n2C` (centres undefined) is 2.24%; for `CCNc1nc(NCC)nc(-n2nc(C)cc2C)n1` it is 4.28%; for `Cc1nc2scc(-c3cccs3)c2c(=O)o1` it is 14.4%.
For the compound `CC1COC2C(O1)N(S(C)(=O)=O)CCN2S(C)(=O)=O` (centres undefined), the growth inhibition is -12.4%.
`O=C(NCCN1C(=O)C2C3C=CC(C3)C2C1=O)NCc1ccccc1` (centres undefined): the growth inhibition was 3.81%.
Consider `COC(=O)Cn1c(CCC(=O)O)ccc1-c1ccccc1`, for which the growth inhibition was -4.95%.
Take `COC(=O)C1C2C=CC3(CN(c4ccc(Cl)c(F)c4)C(=O)C13)O2` (centres undefined): the growth inhibition was 0.405%.
For `Cc1cnn(-c2ccc3nnc(-c4ccc(Br)cc4)n3n2)c1`, the growth inhibition is -11.2%.
